Laboratory results from publication PMC9128166 (Cancer Science, 2022).
Where “and” joins values, the source holds several entries; their conditions need not be identical. Identical values can stand only once. Entries after “also recorded” stand apart in the source; their conditions may differ.

Tests used:
Type in all cases: in vivo, Japanese patients
[1] = Parsaclisib exposure and patient disposition
Procedure, shortened: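 Safety population: all enrolled patients given ≥1 dose. Regimen was 10 or 20 mg QD for 8 weeks, then QW, until progression, death, unacceptable toxicity or consent withdrawal. AEs were graded by NCI CTCAE v4.03. Treatment duration (d) = last dose − first dose + 1. QW-period duration (wk) = ceiling[(last dose − first QW dose + 1)/7]. Interruptions and reductions were tallied by dosing period.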

[2] = Dose-limiting toxicity / MTD, 3 + 3 dose escalation and expansion
Procedure, shortened: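 Oral test compound in Japanese patients: once daily for 8 weeks, then the same dose weekly; starting dose 10 mg QD. Patients were hospitalised for the 28-day DLT period. DLTs were graded by NCI CTCAE v4.03. MTD was one level below the dose with DLT in ≥2 of 6 patients, with 3 added patients to confirm.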

[3] = test system: relapsed or refractory marginal zone lymphoma; test: Investigator-assessed response
Procedure, shortened: (§1)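 Investigator-assessed response by Lugano criteria in the full analysis set (all treated patients). Patients received 10 or 20 mg QD orally for 8 weeks, then the same dose QW. CT, FDG-PET or PET-CT was chosen by subtype, using the same technique as at screening. Scans ran every 8 weeks through week 24, every 12 weeks through week 96, then every 24 weeks until progression.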

[4] = test system: relapsed or refractory diffuse large B‐cell lymphoma; test: Investigator-assessed response
Procedure, shortened: as §1

[5] = test system: plasma proteins associated with PI3Kδ inhibition; test: Plasma proteomic pharmacodynamic biomarkers
[6] = two responders with MZL, individual values

With `CCOc1c([C@H](C)n2nc(C)c3c(N)ncnc32)cc(Cl)c(F)c1[C@@H]1CNC(=O)C1` [parsaclisib] as the compound, how does the “Patients with dose interruption” value ([1]; 10 mg QD + 10 mg QW (n = 3)) read?
Its value is 2 (66.7) n (%).

What about the “Patients with dose reduction” value ([1]; 10 mg QD + 10 mg QW (n = 3)) of the same compound?
Its value is 1 (33.3) n (%).

And the “Patients with dose interruption” value ([1]; 20 mg QD + 20 mg QW (n = 14))?
Its value is 8 (57.1) n (%).

What about the “Patients with dose reduction” value ([1]; 20 mg QD + 20 mg QW (n = 14)) of the same compound?
The value was 4 (28.6) n (%).

What about the “patients who discontinued treatment due to AEs / TEAEs” value ([1]; 2 of 17 patients (varicella zoster infection, pyrexia)) of the same compound?
Its value is 11.8%.

And the “patients requiring a dose reduction” value ([1]; 5 of 17 patients)?
The value was 29.4%.

What about the “patients remaining on study treatment at data cut‐off” value ([1]; 6 of 17 patients) of the same compound?
The value was 35.3%.

What about the “patients requiring a dose interruption during the treatment period” value ([1]; 10 of 17 patients) of the same compound?
The value was 58.8%.

And the “Patients with dose interruption” value ([1]; Total (N = 17))?
The value was 10 (58.8) n (%).

What about the “Patients with dose reduction” value ([1]; Total (N = 17)) of the same compound?
Its value is 5 (29.4) n (%).

And the MTD ([2]; 20 mg QD for 8 weeks followed by 20 mg QW)?
The MTD was “not considered to have exceeded the MTD; also recorded: the criteria for MTD was not exceeded”.

What about the “DLTs during dose expansion” value ([2]; 20‐mg dose level, QD schedule) of the same compound?
Its value is “grade 3 febrile neutropenia on day 28 and grade 4 neutropenia on day 14 (each in 1 patient); also recorded: two DLTs occurred in one patient each”.

And the “DLTs during the 28‐day DLT observation period” value ([2]; dose‐escalation phase, 10‐mg (n = 3) or 20‐mg (n = 3) dose level)?
The value was “No DLTs”.

What about the “BOR, CMR/CR” value ([3]; MZL (n = 2)) of the same compound?
Its value is 0 (0.0) n (%).

And the “BOR, NMR/SD” value ([3]; MZL (n = 2))?
The value was 0 (0.0) n (%).

What about the “BOR, PMD/PD” value ([3]; MZL (n = 2)) of the same compound?
The value was 0 (0.0) n (%).

And the “BOR, PMR/PR” value ([3]; MZL (n = 2))?
Its value is 2 (100) n (%).

And the Objective response ([3]; MZL (n = 2))?
The Objective response was 2 (100.0) n (%).

What about the “BOR, Not assessed” value ([3]; MZL (n = 2), no postbaseline response data available) of the same compound?
The value was 0 (0.0) n (%).

What about the ORR ([3]; MZL, 2 of 2 patients) of the same compound?
Its ORR is 100%.

What about the “observed PFS” value [3, 6] of the same compound?
Its value is 16.7 months and 22.0 months.

What about the observed response duration [3, 6] of the same compound?
The observed response duration was 14.8 months and 16.8 months.

And the “BOR, CMR/CR” value ([4]; DLBCL (n = 6))?
Its value is 0 (0.0) n (%).

What about the “BOR, NMR/SD” value ([4]; DLBCL (n = 6)) of the same compound?
The value was 1 (16.7) n (%).

And the “BOR, PMD/PD” value ([4]; DLBCL (n = 6))?
The value was 3 (50.0) n (%).

What about the “BOR, PMR/PR” value ([4]; DLBCL (n = 6)) of the same compound?
Its value is 1 (16.7) n (%).

And the Objective response ([4]; DLBCL (n = 6))?
The Objective response was 1 (16.7) n (%).

And the “BOR, Not assessed” value ([4]; DLBCL (n = 6), no postbaseline response data available)?
Its value is 1 (16.7) n (%).

What about the ORR ([4]; DLBCL, 1 of 6 patients (partial response)) of the same compound?
The ORR was 16.7%.

And the “observed PFS” value ([4]; one responder with DLBCL)?
Its value is 13.8 months.

And the observed response duration ([4]; one responder with DLBCL)?
Its observed response duration is 12.2 months.

And the “parsaclisib‐responsive proteins after transition to QW dosing” value ([5]; 10 mg or 20 mg QW, weeks 12 and 24)?
The value was “reverted partially or completely to baseline expression levels”.

What about the “plasma proteins significantly changed following 4 weeks or 8 weeks of QD parsaclisib dosing” value ([5]; FL and MZL (n = 11), approximately 1000 proteins analysed) of the same compound?
Its value is 23 plasma proteins.
